For assay [1], the species on record is Rattus norvegicus. The assay is described as follows: Antioxytoxic activity in vitro in isolated uteri from estrogen pretreated rats suspended in Mg supplemented Dyke-Hastings solution. The assay is classed as functional. The conditions noted are these: read-out: pA2 (converted). The method, boiled down: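 Isolated rat uterus in bath medium with Mg2+; agonist USP Posterior Pituitary Reference Standard. pA2 is the −log of the effective molar antagonist concentration that reduces the response to a dose of agonist to the response to half that dose. It is interpolated semilogarithmically from concentrations above and below it. SEM is given where there are ≥4 independent estimates.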

The subject of assay [2] is Rattus norvegicus. Briefly: Antioxytocic potencies (change in interuterine pressure) in vivo in estrogen pre-treated rats. The assay is classed as functional, organism-based. As to conditions: read-out: pA2 (converted). The method, boiled down:
(§1)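 Rats pretreated with estrogen, under urethane anesthesia; antagonist given iv; read-out is change in integrated intrauterine pressure; agonist synthetic oxytocin. Effective dose (nmol/kg) is the dose that cuts the response to 2X units of agonist to the response to 1X unit, interpolated on a semilog scale from doses above and below it. pA2 is derived assuming a 67 mL/kg distribution volume.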

In assay [3] the test system is Rattus norvegicus. Briefly: (§2) Antivasopressor activity in vivo in phenoxybenzamine pre-treated rats. In kind it is functional, organism-based. As to conditions: read-out: pA2 (converted). In short, it runs like this:
(§3)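 Rats pretreated with phenoxybenzamine, under urethane anesthesia; antagonist given iv; agonist USP Posterior Pituitary Reference Standard; read-out is pressor response. Effective dose (nmol/kg) is the dose that cuts the response to 2X units of agonist to that of 1X unit, interpolated semilogarithmically from bracketing doses. pA2 assumes a 67 mL/kg distribution volume. SEM is given where there are ≥4 independent estimates.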

Assay [4] is filed under the species Rattus norvegicus. Briefly: Antioxytoxic activity in vitro in isolated uteri from estrogen pretreated rats suspended in Mg-free Dyke-Hastings solution. The conditions noted are these: read-out: pA2 (converted).
Assay [5] has as its system Rattus norvegicus. The description is as §2. In kind it is functional. In short, it runs like this:
as §3

Assay [6] relates to Rattus norvegicus. The assay is described as follows: In vivo inhibition of estrogen induced changes in interuterine pressure in rats. The assay is classed as functional. In short, it runs like this:
as §1

Assay [7] deals with Rattus norvegicus. Briefly: Antiantidiuretic activity in vivo in hydrated rats under ethanol anaesthesia. The conditions noted are these: Urine, read-out: pA2 (converted). In kind it is functional, organism-based. The method, boiled down: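 Hydrated rats under ethanol anaesthesia; antagonist given iv against the USP Posterior Pituitary Reference Standard as agonist. Effective dose (nmol/kg) is the dose that cuts the response to 2x units of agonist to equal the response to 1x unit. It is estimated by interpolation on a semilog scale between doses above and below it. pA2 assumes a volume of distribution of 67 mL/kg. Where SEM is given, n ≥4 estimates.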

The values below come from ChEMBL document CHEMBL1124668, “Solid-phase synthesis of 16 potent (selective and nonselective) in vivo antagonists of oxytocin” (J Med Chem, 1989).

Molecules are shown by their SMILES. Starred links: 1 amine or outer side, 2 acyl side, 3 side chain; linkers in the order of their positions; H or OH if unused. Positions of bridges follow the written chain, without caps; N, C: chain ends. Non-standard residues stand in square brackets, D forms with d. Residues, ends and D or L forms follow the SMILES beside them. X1 = O=C(CC1(S[*:2])CCCCC1)[*:1]; Orn = NCCC[C@H](N)C(=O)O

On to `CC[C@H](C)[C@@H]1NC(=O)[C@H](Cc2ccc(OC)cc2)NC(=O)CC2(CCCCC2)SSC[C@@H](C(=O)N2CCC[C@H]2C(=O)N[C@@H](CCCN)C(=O)N[C@@H](C)C(N)=O)NC(=O)[C@H](CC(N)=O)NC(=O)[C@H]([C@@H](C)O)NC1=O` [listing 1 of 2 here], for which the Kb in assay [1] is 6.31 nM; in assay [2] it was 34.7 nM; in assay [3], 112 nM; in assay [4] it was 24 nM.

In the case of `CC[C@H](C)[C@@H]1NC(=O)[C@H](Cc2ccc(OC)cc2)NC(=O)CC2(CCCCC2)SSC[C@@H](C(=O)N2CCC[C@H]2C(=O)N[C@@H](CCCN)C(=O)N[C@@H](C)C(N)=O)NC(=O)[C@H](CC(N)=O)NC(=O)[C@H]([C@@H](C)O)NC1=O` [listing 2 of 2 here], the ED in assay [5] stood at 8.1 nM/kg; in assay [6], 2.4 nM/kg.

For the compound `CC[C@H](C)[C@@H]1NC(=O)[C@@H](Cc2ccccc2)NC(=O)CC2(CCCCC2)SSC[C@@H](C(=O)N2CCC[C@H]2C(=O)N[C@@H](CCCN=C(N)N)C(=O)NCC(N)=O)NC(=O)[C@H](CC(N)=O)NC(=O)[C@H](C(C)C)NC1=O`, the Kb in assay [1] was 5.62 nM; in assay [2], 34.7 nM; in assay [7], 617 nM; in assay [3], 229 nM; in assay [4], 12.9 nM.

In the case of `CC[C@H](C)[C@@H]1NC(=O)[C@@H](Cc2ccc(OC)cc2)NC(=O)CC2(CCCCC2)SSC[C@@H](C(=O)N2CCC[C@H]2C(=O)N[C@@H](CCCN=C(N)N)C(=O)NCC(N)=O)NC(=O)[C@H](CC(N)=O)NC(=O)[C@H](C(C)C)NC1=O`, the Kb was 5.62 nM in assay [1]; 33.1 nM in assay [2]; 132 nM in assay [7]; 15.1 nM in assay [3]; 22.4 nM in assay [4].

On to `CC[C@H](C)[C@@H]1NC(=O)[C@H](Cc2ccc(OC)cc2)NC(=O)CC2(CCCCC2)SSC[C@@H](C(=O)N2CCC[C@H]2C(=O)N[C@@H](CCCN)C(=O)N[C@@H](CCCN=C(N)N)C(N)=O)NC(=O)[C@H](CC(N)=O)NC(=O)[C@H]([C@@H](C)O)NC1=O` [listing 1 of 2 here], for which the Kb in assay [1] is 5.5 nM; in assay [2], 28.8 nM; in assay [3], 11 nM; in assay [4], 20.4 nM.

As to `CC[C@H](C)[C@@H]1NC(=O)[C@H](Cc2ccc(OC)cc2)NC(=O)CC2(CCCCC2)SSC[C@@H](C(=O)N2CCC[C@H]2C(=O)N[C@@H](CCCN)C(=O)N[C@@H](CCCN=C(N)N)C(N)=O)NC(=O)[C@H](CC(N)=O)NC(=O)[C@H]([C@@H](C)O)NC1=O` [listing 2 of 2 here], the ED in assay [5] stood at 0.76 nM/kg; in assay [6], 2.3 nM/kg.

In the case of `CCOc1ccc(C[C@H]2NC(=O)CC3(CCCCC3)SSC[C@@H](C(=O)N3CCC[C@H]3C(=O)N[C@@H](CCCNC(N)=O)C(=O)NCC(N)=O)NC(=O)[C@H](CC(N)=O)NC(=O)[C@H](C(C)C)NC(=O)[C@H](Cc3ccccc3)NC2=O)cc1`, the Kb is 14.8 nM in assay [1]; 25.7 nM in assay [2]; 309 nM in assay [7]; 11.7 nM in assay [3]; 2.45 nM in assay [4].

With `COc1ccc(C[C@H]2NC(=O)CC3(CCCCC3)SSC[C@@H](C(=O)N3CCC[C@H]3C(=O)N[C@@H](CCCN=C(N)N)C(=O)NCC(N)=O)NC(=O)[C@H](CC(N)=O)NC(=O)[C@H](CCC(N)=O)NC(=O)[C@H](Cc3ccccc3)NC2=O)cc1`, the Kb is 4.79 nM in assay [1]; 33.9 nM in assay [2]; 105 nM in assay [7]; 5.37 nM in assay [3]; 13.5 nM in assay [4].

Take `COc1ccc(C[C@@H]2NC(=O)CC3(CCCCC3)SSC[C@@H](C(=O)N3CCC[C@H]3C(=O)N[C@@H](CCCN=C(N)N)C(=O)NCC(N)=O)NC(=O)[C@H](CC(N)=O)NC(=O)[C@H](CCC(N)=O)NC(=O)[C@H](Cc3ccccc3)NC2=O)cc1`: the ED was 0.16 nM/kg in assay [5] and 17 nM/kg in assay [6].

Consider `COc1ccc(C[C@H]2NC(=O)CC3(CCCCC3)SSC[C@@H](C(=O)N3CCC[C@H]3C(=O)N[C@@H](CCCN=C(N)N)C(=O)NCC(N)=O)NC(=O)[C@H](CC(N)=O)NC(=O)[C@H](C(C)C)NC(=O)[C@H](Cc3ccccc3)NC2=O)cc1`, for which the Kb in assay [1] was 14.8 nM; in assay [2] it was 26.9 nM; in assay [7], 17 nM; in assay [3], 3.31 nM; in assay [4], 11 nM.

Consider `COc1ccc(C[C@H]2NC(=O)CC3(CCCCC3)SSC[C@@H](C(=O)N3CC=C[C@H]3C(=O)N[C@@H](CCCN=C(N)N)C(=O)NCC(N)=O)NC(=O)[C@H](CC(N)=O)NC(=O)[C@H](C(C)C)NC(=O)[C@H](Cc3ccccc3)NC2=O)cc1`, for which the Kb in assay [1] was 110 nM; in assay [7], 24.5 nM; in assay [3], 8.32 nM; in assay [4] it was 13.2 nM.

Turning to `COc1ccc(C[C@@H]2NC(=O)CC3(CCCCC3)SSC[C@@H](C(=O)N3CCC[C@H]3C(=O)N[C@@H](CCCN=C(N)N)C(=O)NCC(N)=O)NC(=O)[C@H](CC(N)=O)NC(=O)[C@H](C(C)C)NC(=O)[C@H](Cc3ccccc3)NC2=O)cc1`, the Kb in assay [1] was 13.5 nM; in assay [2], 115 nM; in assay [7], 44.7 nM; in assay [4], 4.37 nM.

In the case of `CC[C@H](C)[C@@H]1NC(=O)[C@H](Cc2ccc(OC)cc2)NC(=O)CC2(CCCCC2)SSC[C@@H](C(=O)N2CCC[C@H]2C(=O)N[C@@H](CCCN)C(=O)NCC(N)=O)NC(=O)[C@H](CC(N)=O)NC(=O)[C@H](CCC(N)=O)NC1=O` (Y(Me)IQNCP[Orn]G-NH2; linker N-5 via X1), the Kb in assay [1] is 13.2 nM; in assay [2] it was 42.7 nM; in assay [3], 11 nM; in assay [4] it was 3.02 nM.

`CC[C@H](C)[C@@H]1NC(=O)[C@H](Cc2ccc(OC)cc2)NC(=O)CC2(CCCCC2)SSC[C@@H](C(=O)N2CCC[C@H]2C(=O)N[C@@H](CCCN)C(N)=O)NC(=O)[C@H](CC(N)=O)NC(=O)[C@H]([C@@H](C)O)NC1=O` (Y(Me)ITNCP[Orn]-NH2; linker N-5 via X1): the Kb in assay [1] was 2.75 nM; in assay [2], 24.5 nM; in assay [7] it was approximately 1580 nM; in assay [3] it was 105 nM; in assay [4] it was 6.76 nM.

Turning to `CC[C@H](C)[C@@H]1NC(=O)[C@H](Cc2ccc(OC)cc2)NC(=O)CC2(CCCCC2)SSC[C@@H](C(=O)N2CCC[C@H]2C(=O)N[C@@H](CCCN)C(=O)N[C@@H](CC(C)C)C(N)=O)NC(=O)[C@H](CC(N)=O)NC(=O)[C@H]([C@@H](C)O)NC1=O` (Y(Me)ITNCP[Orn]L-NH2; linker N-5 via X1), the Kb in assay [1] was 3.47 nM; in assay [2], 26.9 nM; in assay [3] it was 407 nM; in assay [4], 16.6 nM.

Regarding `CC[C@H](C)[C@@H]1NC(=O)[C@H](Cc2ccc(OC)cc2)NC(=O)CC2(CCCCC2)SSC[C@@H](C(=O)N2CCC[C@H]2C(=O)N[C@@H](CCCN)C(=O)N[C@@H](Cc2ccc(O)cc2)C(N)=O)NC(=O)[C@H](CC(N)=O)NC(=O)[C@H]([C@@H](C)O)NC1=O` (Y(Me)ITNCP[Orn]Y-NH2; linker N-5 via X1), the Kb in assay [1] is 5.25 nM; in assay [2] it was 14.8 nM; in assay [3], 95.5 nM; in assay [4], 23.4 nM.

For the compound `CCOc1ccc(C[C@H]2NC(=O)CC3(CCCCC3)SSC[C@@H](C(=O)N3CCC[C@H]3C(=O)N[C@@H](CCCN=C(N)N)C(=O)NCC(N)=O)NC(=O)[C@H](CC(N)=O)NC(=O)[C@H](C(C)C)NC(=O)[C@H](Cc3ccccc3)NC2=O)cc1` ([dY](Et)FVNCPRG-NH2; linker N-5 via X1), the Kb was 33.9 nM in assay [2], 15.5 nM in assay [7] and 6.03 nM in assay [3].

On to `CC[C@H](C)[C@@H]1NC(=O)C(Cc2ccc(OC)cc2)NC(=O)CC2(CCCCC2)SSC[C@@H](C(=O)N2CCC[C@H]2C(=O)N[C@@H](CCCN=C(N)N)C(=O)NCC(N)=O)NC(=O)[C@H](CC(N)=O)NC(=O)[C@H](CCC(N)=O)NC1=O` (stereo in doubt), for which the Kb in assay [1] was 3.24 nM; in assay [2], 15.8 nM; in assay [3] it was 8.32 nM; in assay [4] it was 1.91 nM.

As for `CC[C@H](C)[C@@H]1NC(=O)C(Cc2ccc(OC)cc2)NC(=O)CC(C)(C)SSC[C@@H](C(=O)N2CCC[C@H]2C(=O)N[C@@H](CCCN=C(N)N)C(=O)NCC(N)=O)NC(=O)[C@H](CC(N)=O)NC(=O)[C@H](C(C)C)NC1=O` (stereo in doubt), the Kb in assay [1] is 7.76 nM; in assay [2], 26.9 nM; in assay [3], 3.47 nM; in assay [4] it was 17.8 nM.

For `CC[C@H](C)[C@@H]1NC(=O)C(Cc2ccc(OC)cc2)NC(=O)CC(C)(C)SSC[C@@H](C(=O)N2CCC[C@H]2C(=O)N[C@@H](CCCN=C(N)N)C(=O)NCC(N)=O)NC(=O)[C@H](CC(N)=O)NC(=O)[C@H](CCC(N)=O)NC1=O` (stereo in doubt), the Kb in assay [1] is 1.95 nM; in assay [2], 24.5 nM; in assay [3], 3.55 nM; in assay [4], 0.759 nM.

As for `CC[C@H](C)[C@@H]1NC(=O)C(Cc2ccc(OC)cc2)NC(=O)CC2(CCCCC2)SSC[C@@H](C(=O)N2CCC[C@H]2C(=O)N[C@@H](CCCCN)C(=O)NCC(N)=O)NC(=O)[C@H](CC(N)=O)NC(=O)[C@H](CCC(N)=O)NC1=O` (stereo in doubt), the Kb in assay [1] is 15.5 nM; in assay [2], 58.9 nM; in assay [3] it was 20.9 nM; in assay [4] it was 23.4 nM.
